The IC50 is the point on the concentration scale where inhibition reaches its midpoint. What is called inhibition is the change of the read-out against control, counted positive when it falls.

From ChEMBL document CHEMBL4382245, “Balancing reactivity and antitumor activity: heteroarylthioacetamide derivatives as potent and time-dependent inhibitors of EGFR” (Eur J Med Chem, 2019) come the findings set out here.

One series concerns NCI-H1975. Put plainly: cells. The format is functional, cell-based. Conditions: Homo sapiens, NCI-H1975, 72 h.
For series [1], the target named is T1, Epidermal growth factor receptor (Homo sapiens, UniProt P00533). Conditions: A549, at 1 µM.
Series [2] in a line: Drug uptake in human A549 cells at 1 uM after 1 hr by LC-MS analysis. The class given is ADME, cell-based. Conditions: a549, 1 h. In outline:
(§1)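 A549 cells plated at 1,000,000 per 25 cm2 dish, dosed after 24 h at 1 µM final (0.1% DMSO), 1 h at 37 °C. Harvested at once or 8 h after three washes with fresh medium. Ethanol extraction, LC-MS quantitation as pmol/mg protein (Bradford), converted to µM using 4 µL cell volume per mg protein. Mean ± SD, three experiments.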

For series [3], the target named is T1, Epidermal growth factor receptor. Conditions: A549, at 1 µM. This is another data set of the same source.
The target is the same in series [4].
In series [5] the test system is Epidermal growth factor receptor (Homo sapiens), P00533 [L858R,T790M]. Conditions: NCI-H1975, at 1 µM.
Series [6] shares this test system. Conditions: NCI-H1975, at 0.1 µM.
Series [7] is described as follows: Cysteine reactivity in pH 10 CAPS buffer assessed as peak area for cysteine-compound adduct formation at 10 uM after 24 hrs in presence of 100 molar excess cysteine by LC-MS analysis relative to 2-chloro-N-(4-((3-chloro-4-fluorophenyl)amino)-7-ethoxyquinazolin-6-yl)acetamide. In short, it runs like this:
(§2)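 Compound at 10 µM added to freshly prepared 1 mM cysteine (1:100) in 50 mM CAPS pH 10, ionic strength 0.15 M with KCl; 37 °C; Cys-conjugate measured after 24 h by LC-MS in MRM mode. Half-life from LC-MS; conjugate peak area scaled to the 2-chloroacetamide conjugate set at 10,000.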

A short description of series [8]: Drug uptake in human A549 cells at 1 uM incubated for 1 hr followed by compound washout and measured after 8 hrs by LC-MS analysis. The class given is ADME, cell-based. Conditions: a549, 1 h. In short, it runs like this: as §1
Series [9] addresses T1, Epidermal growth factor receptor. Put plainly: Inhibition of wild type EGFR autophosphorylation in human A549 cells by Western blot analysis. The class given is cell-based.
Series [10] in a line: Cysteine reactivity in pH 10 CAPS buffer assessed as half life for cysteine-compound adduct formation at 10 uM after 24 hrs in presence of 100 molar excess cysteine by LC-MS analysis. In short, it runs like this: as §2
Another series deals with A549. Put plainly: Ratio of drug uptake in human A549 cells at 1 uM measured after 1 hr to drug uptake in human A549 cells at 1 uM incubated for 1 hr followed by compound washout and measured after 8 hrs. The format is ADME, cell-based. Conditions: a549, 1 µM. In outline: as §1

Some results are limits rather than exact numbers.

T1 sequence (P00533 whole entry): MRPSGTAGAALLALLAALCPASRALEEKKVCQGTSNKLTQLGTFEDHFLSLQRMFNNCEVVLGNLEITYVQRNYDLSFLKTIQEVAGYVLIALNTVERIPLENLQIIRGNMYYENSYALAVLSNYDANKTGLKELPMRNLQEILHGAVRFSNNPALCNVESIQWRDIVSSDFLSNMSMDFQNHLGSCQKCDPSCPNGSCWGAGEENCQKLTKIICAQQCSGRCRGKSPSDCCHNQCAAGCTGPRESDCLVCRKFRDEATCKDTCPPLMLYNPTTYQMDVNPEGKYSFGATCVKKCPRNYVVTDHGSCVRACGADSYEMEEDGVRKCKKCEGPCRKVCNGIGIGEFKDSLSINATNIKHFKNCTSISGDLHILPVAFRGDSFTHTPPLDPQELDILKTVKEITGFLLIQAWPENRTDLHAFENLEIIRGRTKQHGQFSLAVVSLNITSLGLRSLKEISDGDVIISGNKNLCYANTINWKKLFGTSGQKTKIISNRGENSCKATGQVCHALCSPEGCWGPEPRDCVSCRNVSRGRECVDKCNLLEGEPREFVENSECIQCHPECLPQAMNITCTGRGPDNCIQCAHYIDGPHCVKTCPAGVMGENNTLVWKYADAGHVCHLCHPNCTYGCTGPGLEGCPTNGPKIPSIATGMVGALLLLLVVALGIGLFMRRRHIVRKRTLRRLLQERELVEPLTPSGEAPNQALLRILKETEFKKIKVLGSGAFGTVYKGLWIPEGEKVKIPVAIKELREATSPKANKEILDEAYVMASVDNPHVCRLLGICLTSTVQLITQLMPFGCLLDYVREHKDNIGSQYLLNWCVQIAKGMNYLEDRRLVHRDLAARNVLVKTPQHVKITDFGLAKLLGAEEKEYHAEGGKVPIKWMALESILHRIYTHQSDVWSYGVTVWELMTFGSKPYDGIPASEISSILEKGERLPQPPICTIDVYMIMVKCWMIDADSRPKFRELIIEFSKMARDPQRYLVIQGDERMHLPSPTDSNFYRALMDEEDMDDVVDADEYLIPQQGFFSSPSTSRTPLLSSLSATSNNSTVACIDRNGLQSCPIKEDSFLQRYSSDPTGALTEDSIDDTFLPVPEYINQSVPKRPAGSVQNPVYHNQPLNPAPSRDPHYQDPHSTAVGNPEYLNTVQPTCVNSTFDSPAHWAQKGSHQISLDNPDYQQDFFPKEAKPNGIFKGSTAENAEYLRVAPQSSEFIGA
Chain of Epidermal growth factor receptor (Homo sapiens), P00533 [L858R,T790M] (P00533 whole entry T790M/L858R, looked up): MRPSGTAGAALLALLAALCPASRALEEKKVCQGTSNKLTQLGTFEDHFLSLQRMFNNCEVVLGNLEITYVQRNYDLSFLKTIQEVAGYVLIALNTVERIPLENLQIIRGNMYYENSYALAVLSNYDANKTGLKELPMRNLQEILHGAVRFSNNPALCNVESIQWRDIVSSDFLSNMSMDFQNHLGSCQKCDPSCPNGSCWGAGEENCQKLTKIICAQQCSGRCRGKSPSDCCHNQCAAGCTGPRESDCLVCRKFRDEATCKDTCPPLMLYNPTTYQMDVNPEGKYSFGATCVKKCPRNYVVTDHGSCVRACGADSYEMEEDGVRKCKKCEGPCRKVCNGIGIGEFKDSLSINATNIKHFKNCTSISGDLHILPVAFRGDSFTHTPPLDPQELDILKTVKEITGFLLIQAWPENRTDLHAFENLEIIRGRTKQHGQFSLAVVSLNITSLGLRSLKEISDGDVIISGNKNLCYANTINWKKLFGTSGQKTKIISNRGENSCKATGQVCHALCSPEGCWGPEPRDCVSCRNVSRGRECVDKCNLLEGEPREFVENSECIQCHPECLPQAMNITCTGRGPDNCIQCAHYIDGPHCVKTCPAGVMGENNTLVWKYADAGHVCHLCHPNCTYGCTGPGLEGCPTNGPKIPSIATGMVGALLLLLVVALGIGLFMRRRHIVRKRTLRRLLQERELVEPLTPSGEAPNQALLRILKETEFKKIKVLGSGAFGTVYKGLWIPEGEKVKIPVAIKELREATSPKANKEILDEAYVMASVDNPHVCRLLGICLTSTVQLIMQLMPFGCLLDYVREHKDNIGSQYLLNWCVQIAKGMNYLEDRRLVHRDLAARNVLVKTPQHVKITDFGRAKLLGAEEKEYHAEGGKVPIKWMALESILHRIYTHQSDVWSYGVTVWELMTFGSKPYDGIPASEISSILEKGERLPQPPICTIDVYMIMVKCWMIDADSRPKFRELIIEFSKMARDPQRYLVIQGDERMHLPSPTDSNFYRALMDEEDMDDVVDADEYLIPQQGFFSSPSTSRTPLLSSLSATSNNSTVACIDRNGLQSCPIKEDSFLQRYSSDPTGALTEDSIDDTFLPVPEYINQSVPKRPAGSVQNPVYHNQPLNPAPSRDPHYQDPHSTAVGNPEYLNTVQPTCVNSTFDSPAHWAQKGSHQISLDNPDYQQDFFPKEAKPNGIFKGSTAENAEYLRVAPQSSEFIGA

For `C=CC(=O)Nc1cc(Nc2nccc(-c3cn(C)c4ccccc34)n2)c(OC)cc1N(C)CCN(C)C` [OSIMERTINIB], in the series with NCI-H1975, inhibition was half-maximal at […] (IC50).
Turning to `CCOc1cc2ncnc(Nc3ccc(F)c(Cl)c3)c2cc1NC(=O)COC(C)=O`, the inhibition turned out to be 97% in series [1], 75% in [3], 68% in [5] and 27% in series [6]. The Drug uptake is 5.8 µM in series [2] and < 0.05 µM in [8]. Moreover, the IC50 in [4] amounted to 0.52 nM; in the series on NCI-H1975, 3400 nM; in series [9], 34 nM. Further, the Activity in [7] was 0.64 a.u. Besides, the T1/2 in series [10] is 23.3 h.
In the case of `CCOc1cc2ncnc(Nc3ccc(F)c(Cl)c3)c2cc1NC(=O)CO`, the Ratio with A549 is recorded as 120. Besides, the inhibition turned out to be 90% in series [1], 77% in series [3], 0% in series [5] and 0% in [6]. Besides, the values for the Drug uptake in [2] and in series [8] were 132 µM and 1.1 µM, respectively. Further, the IC50 is 0.34 nM in [4], > 10000 nM with NCI-H1975 and 27 nM in [9]. Further, the T1/2 in series [10] is > 24 h.
As for `COc1cc2ncnc(Nc3ccc(F)c(Cl)c3)c2cc1OCCCN1CCOCC1` [GEFITINIB], the Drug uptake in [2] is 271 µM; in series [8], 2.4 µM.
For `CCOc1cc2ncnc(Nc3ccc(F)c(Cl)c3)c2cc1NC(=O)COC(=O)c1ccccc1`, the inhibition was found to be 88% in series [1], 89% in series [3], 43% in series [5] and 0.5% in [6]. In addition, the IC50 with NCI-H1975 was found to be 8300 nM; in series [9] it was 25 nM. Besides, the Activity in [7] was 11 a.u. For the same molecule, the T1/2 in [10] was > 24 h.
Regarding `CCOc1cc2ncnc(Nc3ccc(F)c(Cl)c3)c2cc1NC(=O)COC(=O)c1c(C)cccc1C`, the inhibition in series [1] is 97%; in series [3], 97%; in series [5] it was 16%; in series [6] it was 20%. Also, the IC50 in the series with NCI-H1975 was 6100 nM; in series [9], 44 nM. The Activity in series [7] is 5 a.u. Moreover, the T1/2 in series [10] is > 24 h.
